In ChEMBL document CHEMBL1821569, “Synthesis of novel 1,2,5-trisubstituted benzimidazoles as potential antitumor agents” (2011):

Experiments:
Type in all cases: functional
EKVX = experiment: Antitumor activity against human EKVX cells after 48 hrs by SRB assay
In short: (§1)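 NCI 60-cell-line secondary screen. Cells were exposed continuously to drug for 48 h at five concentration levels (100, 10, 1.0, 0.1 and 0.01). Growth was estimated by sulforhodamine B protein staining. GI50 is the concentration giving a 50% reduction in net protein increase versus untreated control cells over the incubation. TGI (total growth inhibition) and LC50 (50% cell kill) were also derived.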

SR = experiment: Antitumor activity against human SR cells after 48 hrs by SRB assay
In short: (§2)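 NCI 60-cell-line secondary screen. Continuous 48 h exposure at five concentration levels. Cell growth estimated by sulforhodamine B protein staining. GI50 taken as the concentration giving 50% reduction in net protein increase relative to untreated control cells over the incubation. TGI (total growth inhibition) and LC50 (50% cell kill) were also derived.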

SK-MEL-5 = experiment: Antitumor activity against human SK-MEL-5 cells after 48 hrs by SRB assay; conditions: SK-MEL-5, 48 h; in short: as §1
COLO 205 = experiment: Antitumor activity against human COLO205 cells after 48 hrs by SRB assay; conditions: COLO 205, 48 h; in short: as §1
UO-31 = experiment: Antitumor activity against human UO31 cells after 48 hrs by SRB assay; conditions: UO-31, 48 h; in short: as §2
A498 = experiment: Antitumor activity against human A498 cells after 48 hrs by SRB assay; conditions: A498, 48 h; in short: as §1
IGROV-1 = experiment: Antitumor activity against human IGROV1 cells after 48 hrs by SRB assay; conditions: IGROV-1, 48 h; in short: as §1
MDA-MB-468 = experiment: Antitumor activity against human MDA-MB-468 cells after 48 hrs by SRB assay; conditions: MDA-MB-468, 48 h; in short: as §1
SF-268 = experiment: Antitumor activity against human SF268 cells after 48 hrs by SRB assay; conditions: SF-268, 48 h; in short: as §1
NCI-H226 = experiment: Antitumor activity against human NCI-H226 cells after 48 hrs by SRB assay; conditions: NCI-H226, 48 h; in short: as §1
SK-OV-3 = experiment: Antitumor activity against human SKOV3 cells after 48 hrs by SRB assay; conditions: SK-OV-3, 48 h; in short: as §1
[1] = Antitumor activity against human Hs 578T cells after 48 hrs by SRB assay; in short: as §1
NCI-H460 = experiment: Antitumor activity against human NCI-H460 cells after 48 hrs by SRB assay; conditions: NCI-H460, 48 h; in short: as §1
OVCAR-4 = experiment: Antitumor activity against human OVCAR4 cells after 48 hrs by SRB assay; conditions: OVCAR-4, 48 h; in short: as §1
NCI-H23 = experiment: Antitumor activity against human NCI-H23 cells after 48 hrs by SRB assay; conditions: NCI-H23, 48 h; in short: as §1
LOX IMVI = experiment: Antitumor activity against human LOXIMVI cells after 48 hrs by SRB assay; in short: as §1
Malme-3M = experiment: Antitumor activity against human MALME-3M cells after 48 hrs by SRB assay; in short: as §1
OVCAR-8 = experiment: Antitumor activity against human OVCAR8 cells after 48 hrs by SRB assay; conditions: OVCAR-8, 48 h; in short: as §1
NCI-H522 = experiment: Antitumor activity against human NCI-H522 cells after 48 hrs by SRB assay; conditions: NCI-H522, 48 h; in short: as §1
RPMI-8226 = experiment: Antitumor activity against human RPMI8226 cells after 48 hrs by SRB assay; conditions: RPMI-8226, 48 h; in short: as §1
TK-10 = experiment: Antitumor activity against human TK10 cells after 48 hrs by SRB assay; conditions: TK-10, 48 h; in short: as §2
HCT-15 = experiment: Antitumor activity against human HCT15 cells after 48 hrs by SRB assay; conditions: HCT-15, 48 h; in short: as §1
786-0 = experiment: Antitumor activity against human 786-0 cells after 48 hrs by SRB assay; conditions: 786-0, 48 h; in short: as §1
SN12C = experiment: Antitumor activity against human SN12C cells after 48 hrs by SRB assay; in short: as §1
NCI/ADR-RES = experiment: Antitumor activity against human NCI/ADR-RES cells after 48 hrs by SRB assay; in short: as §1
SK-MEL-28 = experiment: Antitumor activity against human SK-MEL-28 cells after 48 hrs by SRB assay; conditions: SK-MEL-28, 48 h; in short: as §1
HL-60(TB) = experiment: Antitumor activity against human HL-60(TB) cells after 48 hrs by SRB assay; conditions: HL-60, 48 h
In short: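 NCI 60-cell-line secondary screen: continuous drug exposure for 48 h at five concentration levels (100, 10, 1.0, 0.1 and 0.01). Cell growth was estimated by sulforhodamine B (SRB) protein staining. GI50 is the concentration giving a 50% reduction in net protein increase relative to untreated control cells during the incubation. TGI and LC50 were derived from the same data.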

HCT-116 = experiment: Antitumor activity against human HCT116 cells after 48 hrs by SRB assay; conditions: HCT-116, 48 h; in short: as §1
CCRF-CEM = experiment: Antitumor activity against human CCRF-CEM cells after 48 hrs by SRB assay; in short: as §1
[2] = read-out: LC50 (the source's name)

Question: With `COC(=O)c1ccc2c(c1)nc(-c1ccc(Cl)cc1)n2-c1cc(C(C)(C)C)[nH]n1` as the molecule, how does the GI50 (EKVX) read?
Answer: 3.06 µM

Question: What about the LC50 (50% cell kill) (EKVX) of the same molecule?
Answer: > 100 µM

Question: And the TGI (EKVX)?
Answer: > 100 µM

Question: And the GI50 (SR)?
Answer: 3.23 µM

Question: What about the TGI (SR) of the same molecule?
Answer: > 100 µM

Question: And the CC50 (SR; [2])?
Answer: > 100 µM

Question: What about the GI50 (SK-MEL-5) of the same molecule?
Answer: 2.02 µM

Question: What about the TGI (SK-MEL-5) of the same molecule?
Answer: 5.1 µM

Question: What about the CC50 (SK-MEL-5; [2]) of the same molecule?
Answer: 0.186 µM

Question: What about the GI50 (COLO 205) of the same molecule?
Answer: 2.29 µM

Question: What about the TGI (COLO 205) of the same molecule?
Answer: 6.04 µM

Question: And the CC50 (COLO 205; [2])?
Answer: 0.463 µM

Question: And the GI50 (UO-31)?
Answer: 3.35 µM

Question: And the TGI (UO-31)?
Answer: 44.1 µM

Question: What about the CC50 (UO-31; [2]) of the same molecule?
Answer: > 100 µM

Question: And the GI50 (A498)?
Answer: 2.26 µM

Question: What about the TGI (A498) of the same molecule?
Answer: 9.76 µM

Question: What about the CC50 (A498; [2]) of the same molecule?
Answer: 0.858 µM

Question: What about the GI50 (IGROV-1) of the same molecule?
Answer: 3.64 µM

Question: And the TGI (IGROV-1)?
Answer: 25 µM

Question: What about the CC50 (IGROV-1; [2]) of the same molecule?
Answer: > 100 µM

Question: And the GI50 (MDA-MB-468)?
Answer: 2.4 µM

Question: And the TGI (MDA-MB-468)?
Answer: 7.98 µM

Question: And the CC50 (MDA-MB-468; [2])?
Answer: > 100 µM

Question: And the GI50 (SF-268)?
Answer: 3.29 µM

Question: What about the TGI (SF-268) of the same molecule?
Answer: 17.8 µM

Question: And the CC50 (SF-268; [2])?
Answer: > 100 µM

Question: What about the GI50 (NCI-H226) of the same molecule?
Answer: 4.09 µM

Question: And the LC50 (50% cell kill) (NCI-H226)?
Answer: > 100 µM

Question: What about the TGI (NCI-H226) of the same molecule?
Answer: 44 µM

Question: And the GI50 (SK-OV-3)?
Answer: 3.71 µM

Question: And the TGI (SK-OV-3)?
Answer: 31 µM

Question: What about the CC50 (SK-OV-3; [2]) of the same molecule?
Answer: > 100 µM

Question: What about the GI50 [1] of the same molecule?
Answer: 1.72 µM

Question: What about the TGI [1] of the same molecule?
Answer: 7.86 µM

Question: What about the CC50 [1, 2] of the same molecule?
Answer: > 100 µM

Question: And the GI50 (NCI-H460)?
Answer: 2.95 µM

Question: What about the TGI (NCI-H460) of the same molecule?
Answer: 8.81 µM

Question: What about the CC50 (NCI-H460; [2]) of the same molecule?
Answer: > 100 µM

Question: And the GI50 (OVCAR-4)?
Answer: 3.4 µM

Question: And the TGI (OVCAR-4)?
Answer: > 100 µM

Question: And the CC50 (OVCAR-4; [2])?
Answer: > 100 µM

Question: And the GI50 (NCI-H23)?
Answer: 3.42 µM

Question: And the LC50 (50% cell kill) (NCI-H23)?
Answer: > 100 µM

Question: And the TGI (NCI-H23)?
Answer: 36 µM

Question: And the GI50 (LOX IMVI)?
Answer: 3.7 µM

Question: What about the TGI (LOX IMVI) of the same molecule?
Answer: 14.5 µM

Question: What about the CC50 (LOX IMVI; [2]) of the same molecule?
Answer: 0.429 µM

Question: And the GI50 (Malme-3M)?
Answer: 3.25 µM

Question: What about the TGI (Malme-3M) of the same molecule?
Answer: 15.6 µM

Question: And the CC50 (Malme-3M; [2])?
Answer: > 100 µM

Question: And the GI50 (OVCAR-8)?
Answer: 7.33 µM

Question: And the TGI (OVCAR-8)?
Answer: 58.2 µM

Question: What about the CC50 (OVCAR-8; [2]) of the same molecule?
Answer: > 100 µM

Question: And the GI50 (NCI-H522)?
Answer: 3.21 µM

Question: What about the LC50 (50% cell kill) (NCI-H522) of the same molecule?
Answer: > 100 µM

Question: What about the TGI (NCI-H522) of the same molecule?
Answer: 20.3 µM

Question: And the GI50 (RPMI-8226)?
Answer: 3.93 µM

Question: What about the TGI (RPMI-8226) of the same molecule?
Answer: 19 µM

Question: And the CC50 (RPMI-8226; [2])?
Answer: > 100 µM

Question: What about the GI50 (TK-10) of the same molecule?
Answer: 6.94 µM

Question: What about the TGI (TK-10) of the same molecule?
Answer: > 100 µM

Question: What about the CC50 (TK-10; [2]) of the same molecule?
Answer: > 100 µM

Question: And the GI50 (HCT-15)?
Answer: 4.36 µM

Question: What about the LC50 (50% cell kill) (HCT-15) of the same molecule?
Answer: > 100 µM

Question: And the TGI (HCT-15)?
Answer: > 100 µM

Question: And the GI50 (786-0)?
Answer: 3.62 µM

Question: And the TGI (786-0)?
Answer: 32 µM

Question: What about the CC50 (786-0; [2]) of the same molecule?
Answer: > 100 µM

Question: What about the GI50 (SN12C) of the same molecule?
Answer: 4.34 µM

Question: What about the TGI (SN12C) of the same molecule?
Answer: 27.7 µM

Question: And the CC50 (SN12C; [2])?
Answer: > 100 µM

Question: What about the GI50 (NCI/ADR-RES) of the same molecule?
Answer: 2.72 µM

Question: What about the TGI (NCI/ADR-RES) of the same molecule?
Answer: 7.35 µM

Question: What about the CC50 (NCI/ADR-RES; [2]) of the same molecule?
Answer: > 100 µM

Question: And the GI50 (SK-MEL-28)?
Answer: 3.38 µM

Question: And the TGI (SK-MEL-28)?
Answer: 15.5 µM

Question: And the CC50 (SK-MEL-28; [2])?
Answer: 0.552 µM

Question: What about the GI50 (HL-60(TB)) of the same molecule?
Answer: 4.03 µM

Question: What about the LC50 (HL-60(TB)) of the same molecule?
Answer: > 100 µM

Question: What about the TGI (HL-60(TB)) of the same molecule?
Answer: 11.2 µM

Question: What about the GI50 (HCT-116) of the same molecule?
Answer: 3.47 µM

Question: And the LC50 (HCT-116)?
Answer: 0.563 µM

Question: What about the TGI (HCT-116) of the same molecule?
Answer: 12.3 µM

Question: And the GI50 (CCRF-CEM)?
Answer: 4.91 µM

Question: What about the TGI (CCRF-CEM) of the same molecule?
Answer: > 100 µM

Question: What about the CC50 (CCRF-CEM; [2]) of the same molecule?
Answer: > 100 µM
